Assay results collected from several papers.
Lines come from different studies, so protocols differ.
CDK4: Cyclin-dependent kinase 4 (CDK4, Homo sapiens, UniProt P11802)
CDK4 with cyclin D3: Cyclin-dependent kinase 4, with cyclin D3 (CDK4, Homo sapiens, UniProt P11802)
CDK4 with cyclin D1: Cyclin-dependent kinase 4, with cyclin D1 (CDK4, Homo sapiens, UniProt P11802)

O=C(c1ccc(Cl)c(Cl)c1)[C@H]1Cc2c(cc([N+](=O)[O-])cc2[N+](=O)[O-])[C@@H](O)[C@@]12C(=O)Nc1ccccc12
inhibition (CDK4; cell-free assay, inhibitor, TR-FRET; 1 µM): 35.6%

CN(CCCC(F)(F)F)c1nccc(-c2cnn3ncccc23)n1
remaining binding (CDK4 with cyclin D3; binding; 1 µM): 100%

COc1cc2c(cc1OC)-c1[nH]nc(Nc3cccc(F)c3)c1C2
remaining signal (CDK4 with cyclin D3; cell-free assay; 0.5 µM): 95.4%

CSc1cccnc1N1CCN(Cc2nc3ccccc3[nH]2)CC1
remaining binding (CDK4 with cyclin D3; cell-free assay, competition with immobilised ligand; 1 µM): 82%

F[C@@H]1CCN(c2nccc(-c3cnn4ncccc34)n2)C1
remaining binding (CDK4; binding; 1 µM): 100%

CC(C)(C)c1nc(-c2cccc(NS(=O)(=O)c3c(F)cccc3F)c2F)c(-c2ccnc(N)n2)s1
remaining activity (CDK4 with cyclin D3; enzyme activity, inhibitor, radiometric; 1 µM): 119%

Cc1ccc(C(=O)NCc2ccsc2)cc1C#Cc1cn(C(C)C)c2ncnc(N)c12
activity vs control (CDK4 with cyclin D3; enzyme activity, inhibitor; 1 µM): 92%

COc1ccc2cc(OCC3(C(=O)O)CN(C(=O)c4ccc(F)cc4)C3)ccc2c1
remaining binding (CDK4 with cyclin D3; cell-free assay, competition with immobilised ligand; 1 µM): 100%

Nc1ncnc2occ(-c3ccc(NC(=O)Nc4cc(C(F)(F)F)ccc4F)cc3)c12
remaining signal (CDK4 with cyclin D3; cell-free assay, inhibitor; 20 µM): 51%

CC(C)(O)[C@H]1CC[C@H](Nc2ccc3ncc(-c4cccc(C(F)(F)F)c4)n3n2)CC1
remaining activity (CDK4 with cyclin D3; enzyme activity, inhibitor; 1 µM): 106%

CC1=C(C#N)C(c2ccc3c(c2)c(NC(=O)c2ccccc2C)nn3C)C(C#N)=C(C)N1
remaining binding (CDK4 with cyclin D3; cell-free assay, competition with immobilised ligand; 1 µM): 79%

Oc1cccc(-c2nc(N3CCOCC3)c3oc4ncccc4c3n2)c1
remaining signal (CDK4 with cyclin D1; cell-free assay; 0.5 µM): 102%

CC(=O)N1CCC(c2ccc(C(=O)NC(=N)N)cc2C(F)(F)F)CC1
remaining binding (CDK4; cell-free assay, competition with immobilised ligand; 1 µM): 100%

Cc1sc(C(=O)NC2COC2)cc1-n1cc(NC(=O)Nc2c(F)cccc2Cl)cn1
remaining activity (CDK4 with cyclin D1; enzyme activity, inhibitor; 10 µM): 78%

N#CCCc1ccc2c(c1)-c1[nH]c3ccc([N+](=O)[O-])cc3c1CC(=O)N2
remaining signal (CDK4 with cyclin D3; cell-free assay; 0.5 µM): 25.9%

COc1cccc(CNC(=O)c2nc3scc(COCc4ccc(C(=O)O)cc4)c3c(=O)[nH]2)c1
remaining binding (CDK4 with cyclin D3; cell-free assay, competition with immobilised ligand; 1 µM): 91.1%

CC1CCCN1c1nccc(-c2cnn3ncccc23)n1 (stereo not shown)
remaining binding (CDK4 with cyclin D1; binding; 1 µM): 100%

CC(=O)C1=C(C)N(c2cccc(C(F)(F)F)c2)C(=O)N[C@@H]1c1ccc(C#N)nc1
remaining binding (CDK4; cell-free assay, competition with immobilised ligand; 1 µM): 100%

O=C(c1ccccc1F)[C@H]1Cc2c(cc([N+](=O)[O-])cc2[N+](=O)[O-])[C@H](O)[C@]12C(=O)Nc1ccccc12
inhibition (CDK4; cell-free assay, inhibitor, TR-FRET; 1 µM): 29.3%
